Rows were chosen to be rich in hits. Some 5.1% of all compounds tested hit in one or more screens of this group.
STAT3 act – increases IL-6 driven STAT3 reporter signal | U3A cells, IL-6 STAT3-luciferase reporter, luminescence; 100% = signal with IL-6 EC80 alone | activation (% of control), % at 5.6 µM | actives 0.91% (n = 190,000);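 active means activation above the screen-wide mean of compound activation plus 3 SD, cut at about 130% in these data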;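 further: 0% = background luminescence of wells with medium and substrate only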
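Test system: human U3A cells carrying STAT3-luciferase construct; control set: IL-6-only wells as 100% reference; timing: compound pre-incubation 1 h before IL-6, then 6 h stimulation at 37 °C; also added: IL-6 stimulus at 33 ng/mL final; evaluation: % activation versus median of IL-6-stimulated wells; detection: reporter luminescence signal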
STAT3 inh – inhibitors of IL-6 induced STAT3 signaling; U3A cells, IL-6 STAT3-luciferase reporter, luminescence; host cell line lacks STAT1; inhibition, % at 5.5 µM; actives 0.89% (n = 190,000);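 active means inhibition above the mean inhibition across all screened compounds plus 3 SD, cut at about 44% in these data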;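 further: 0% = DMSO only wells and 100% = 100 µM nifuroxazide control wells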
NF-kB neuron act – compounds increasing NF-kB expression in human neuronal cells. NF-kB reporter expression; hits give high values. fold change at 12.5 µM. actives 1.6% (n = 190,000); in the data active means fold change above about 3.3
STAT1 inh – reduces IFN-gamma driven STAT1 reporter signal | NIH 3T3 STAT1-luciferase reporter, luminescence | inhibition, % at 5.5 µM | actives 0.35% (n = 200,000);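 active means inhibition above a set limit, the mean inhibition across all tested compounds plus 3 SD, cut at about 34% in these data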;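 further: 0% = IFN-gamma with DMSO and 100% = IFN-gamma with 300 µM nifuroxazide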
APP 5'UTR act – activates APP 5'UTR luciferase reporter | SH-SY5Y APP 5'UTR luciferase reporter, luminescence; zero percent = DMSO vehicle wells | activation, % at 2 µM | actives 1% (n = 190,000) | AID 1276;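 active means activation above a set limit, based on mean plus 3 SD of controls, cut at about 140% in these data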
STAT1 act – STAT1 signaling activation | NIH 3T3 STAT1-luciferase reporter, IFN-gamma, luminescence; 100% = IFN-gamma alone, no compound | activation (% of control), % at 5.5 µM | actives 2.6% (n = 200,000) | AID 932;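 active means activation above the screen-wide mean activation plus 3 SD, cut at about 130% in these data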;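 further: raw ratio to IFN-gamma control signal so 100% means no change and 0% no light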
* = called active by the depositor.

What do the screens show for `COC(=O)/C(=C\Nc1ccccc1N)c1ncc(C(F)(F)F)cc1Cl`?
STAT3 act: 102; STAT3 inh: -1; NF-kB neuron act: 3.3*; STAT1 inh: -1; APP 5'UTR act: 40; STAT1 act: 101

How did N=c1c(C(=O)NCc2ccco2)cc2c(=O)n3ccccc3nc2n1Cc1ccccc1 do in these assays?
STAT3 act: 107; STAT3 inh: -5; NF-kB neuron act: 1.1; STAT1 inh: -11; APP 5'UTR act: 2; STAT1 act: 111

Results for CCCc1noc2c1C(c1cc(Br)ccc1F)C(C#N)=C(N)N2 (configuration not stated) ?
STAT3 act: 101; STAT3 inh: 7; NF-kB neuron act: 1.1; STAT1 inh: 4; APP 5'UTR act: -1; STAT1 act: 95

Results for O=C(Nc1ccccc1)c1ccn[nH]1 ?
STAT3 act: 97; STAT3 inh: 8; NF-kB neuron act: 3.4*; STAT1 inh: -42; APP 5'UTR act: 80; STAT1 act: 138*

Results for Cc1ccc(N/C=C/C(=O)c2cccs2)cc1C ?
STAT3 act: 46; STAT3 inh: 66*; NF-kB neuron act: 6.6*; STAT1 inh: 53*; APP 5'UTR act: 170*; STAT1 act: 50

How did CC1(O)N(CCC(=O)Nc2cccc(F)c2)C(=O)OC12CCCCC2 (configuration not stated) do in these assays?
STAT3 act: 102; STAT3 inh: 2; NF-kB neuron act: 0.94; STAT1 inh: 8; APP 5'UTR act: -3; STAT1 act: 91

How did Cn1c2ccccc2c2nnc(SCC(=O)NCc3ccoc3)nc21 do in these assays?
STAT3 act: 94; STAT3 inh: 12; NF-kB neuron act: 1.3; STAT1 inh: -7; APP 5'UTR act: 3; STAT1 act: 104

How did O=C1C(=Cc2ccco2)C(=O)c2ccccc21 do in these assays?
STAT3 act: 111; STAT3 inh: -15; NF-kB neuron act: 1.1; STAT1 inh: -1; APP 5'UTR act: 17; STAT1 act: 101

What do the screens show for `CN(C(=O)c1cc2sccc2n1C)C1CCCCC1`?
STAT3 act: 101; STAT3 inh: 3; NF-kB neuron act: 2.7; STAT1 inh: -46; APP 5'UTR act: 81; STAT1 act: 142*

How did O=C(N/N=C/c1ccccn1)c1cccc([N+](=O)[O-])c1 do in these assays?
STAT3 act: 106; STAT3 inh: -4; NF-kB neuron act: 0.78; STAT1 inh: -15; APP 5'UTR act: -2; STAT1 act: 114

What do the screens show for `Cc1cc(-c2nnc3n2N=C(c2ccc(-c4ccccc4)cc2)CS3)n[nH]1`?
STAT3 act: 91; STAT3 inh: 13; NF-kB neuron act: 0.72; STAT1 inh: 3; APP 5'UTR act: 26; STAT1 act: 97

Results for CCOC(=O)CC(=O)CSc1nc2c(cc1C#N)CCCCC2 ?
STAT3 act: 94; STAT3 inh: 11; NF-kB neuron act: 4.6*; STAT1 inh: -45; APP 5'UTR act: 126; STAT1 act: 141*

What do the screens show for `CCOc1cc(N2CCOCC2)c(OCC)cc1NC(=O)COC(=O)c1cc2ccccc2cc1O`?
STAT3 act: 105; STAT3 inh: -6; NF-kB neuron act: 1.3; STAT1 inh: 4; APP 5'UTR act: 14; STAT1 act: 96

How did Cc1cccc(NS(=O)(=O)c2cnc(Cl)c(Br)c2)n1 do in these assays?
STAT3 act: 102; STAT3 inh: -3; NF-kB neuron act: 0.94; STAT1 inh: -14; APP 5'UTR act: 5; STAT1 act: 113

What do the screens show for `Nc1ccc(-c2nc3ccc(C(=O)O)cc3s2)cc1`?
STAT3 act: 10; STAT3 inh: 104*; NF-kB neuron act: 9.2*; STAT1 inh: 89*; APP 5'UTR act: -67; STAT1 act: 20

How did O=C(OC1Cn2c(=O)ccc(=O)n2C1)c1ccccc1 do in these assays?
STAT3 act: 106; STAT3 inh: -6; NF-kB neuron act: 1.1; STAT1 inh: 7; APP 5'UTR act: 17; STAT1 act: 93

What do the screens show for `Fc1ccccc1Cn1nnc(-c2ccc3c(c2)OCO3)n1`?
STAT3 act: 108; STAT3 inh: -5; NF-kB neuron act: 5.7*; STAT1 inh: -39; APP 5'UTR act: 166*; STAT1 act: 136*

How did CC1(C)CC(=O)c2cc(N=C/C(C(=O)c3ccccc3)=C(\O)c3ccccc3)c(=O)oc2C1 do in these assays?
STAT3 act: 99; STAT3 inh: 7; NF-kB neuron act: 1.3; STAT1 inh: -38; APP 5'UTR act: 38; STAT1 act: 132*

Results for CCc1nnc(NC(=O)CSc2nc3c(cc2C#N)CCCC3)s1 ?
STAT3 act: 95; STAT3 inh: 10; NF-kB neuron act: 2.4; STAT1 inh: -7; APP 5'UTR act: 199*; STAT1 act: 107

Results for COc1ccc(NC(=S)NNC(=O)c2cccs2)cc1 ?
STAT3 act: 103; STAT3 inh: -3; NF-kB neuron act: 1.6; STAT1 inh: -17; APP 5'UTR act: 42; STAT1 act: 115

What do the screens show for `O=c1oc2ccccc2n1CSc1nc2ccccc2s1`?
STAT3 act: 115; STAT3 inh: -10; NF-kB neuron act: 3.3*; STAT1 inh: -40; APP 5'UTR act: 96; STAT1 act: 137*

How did Cc1ccc2c(Cl)c(C(=O)NCC3CCCO3)sc2c1 (configuration not stated) do in these assays?
STAT3 act: 89; STAT3 inh: 18; NF-kB neuron act: 3.9*; STAT1 inh: -36; APP 5'UTR act: 122; STAT1 act: 132*

How did Cc1cc(/C=C(\C#N)C(=O)Nc2ccccc2)c(C)n1-c1cccnc1 do in these assays?
STAT3 act: 110; STAT3 inh: -14; NF-kB neuron act: 1.5; STAT1 inh: -36; APP 5'UTR act: 83; STAT1 act: 133*

What do the screens show for `O=C(N/N=C/c1cccc(F)c1)c1c(O)c2c([nH]c1=O)CCCC2`?
STAT3 act: 94; STAT3 inh: 7; NF-kB neuron act: 1.2; STAT1 inh: -4; APP 5'UTR act: 142*; STAT1 act: 103

What do the screens show for `Cc1cccc2nc(COc3ccc(Cl)c4cccnc34)cn12`?
STAT3 act: 97; STAT3 inh: 4; NF-kB neuron act: 1.4; STAT1 inh: -33; APP 5'UTR act: 38; STAT1 act: 129*

How did CCOC(=O)c1cnc2c(N=Nc3cccc(Cl)c3)c(N)nn2c1N do in these assays?
STAT3 act: 95; STAT3 inh: 7; NF-kB neuron act: 1.3; STAT1 inh: -2; APP 5'UTR act: -7; STAT1 act: 102

Results for O=C(NCCCN1CCOCC1)C(=O)NCc1ccc(Cl)cc1 ?
STAT3 act: 106; STAT3 inh: 0; NF-kB neuron act: 1.2; STAT1 inh: 6; APP 5'UTR act: -1; STAT1 act: 93

Results for CC1Cc2ccccc2N1C(=O)CSc1nnc2n1C(C)(C)Cc1ccccc1-2 (configuration not stated) ?
STAT3 act: 90; STAT3 inh: 15; NF-kB neuron act: 1.1; STAT1 inh: 3; APP 5'UTR act: -8; STAT1 act: 97

How did CC(C)CC(COCc1ccc(Cl)cc1)N1CCN(C(=O)c2cccc(C(F)(F)F)c2)CCC1=O (configuration not stated) do in these assays?
STAT3 act: 99; STAT3 inh: -2; NF-kB neuron act: 1.1; STAT1 inh: 5; APP 5'UTR act: 13; STAT1 act: 95

What do the screens show for `O=C(N/N=C/C1CCCCC1)c1ccccn1`?
STAT3 act: 107; STAT3 inh: -4; NF-kB neuron act: 1.7; STAT1 inh: -41; APP 5'UTR act: 139*; STAT1 act: 137*

Assay outcomes deposited in PubChem by several laboratories.
